pIC50: −log10 of the molar value. Activity calls are given as the source filed them.
Legend:
[1] = Antioxidant activity assessed as trolox equivalent of APPH-induced radical scavenging activity at 1 to 10 uM preincubated for 15 mins followed by AAPH challenge measured every minute for 90 minutes by ORAC fluorescence assay; format: functional
Procedure, shortened: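 ORAC-FL in phosphate buffer pH 7.4. Samples (1–10 µM) preincubated with fluorescein (150 nM final) 15 min at 37 °C, then AAPH (12 mM final) added. Fluorescence (ex 485/em 535 nm) read each minute for 90 min. Net AUC over blank converted to Trolox equivalents using a 1–8 µM Trolox curve. Duplicates, at least 3 independent assays.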

[2] = target: Butyrylcholinesterase (Rattus norvegicus) (UniProt Q9JKC1); assay: Inhibition of rat serum BuChE using butyrylthiocholine iodide as substrate at 50 uM after 15 mins by Ellman's method
Procedure, shortened: (§1)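 Modified Ellman assay in phosphate buffer pH 7.4. Enzyme sources: AChE from 5% rat cortex homogenate, preincubated 5 min with iso-OMPA to block BuChE; BuChE from 25% rat serum. Substrates were acetylthiocholine or butyrylthiocholine iodide. Compounds incubated 15 min at 37 °C, then DTNB added; A405 read. IC50 derived; triplicate, 3 independent experiments; "no active" means under 5% inhibition at 50 µM.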

[3] = target: T1, Acetylcholinesterase (Rattus norvegicus, UniProt P37136); assay: Inhibition of rat cortex homogenate AchE using acetylthiocholine iodide as substrate after 15 mins by Ellman's method
T1 sequence (P37136 whole entry): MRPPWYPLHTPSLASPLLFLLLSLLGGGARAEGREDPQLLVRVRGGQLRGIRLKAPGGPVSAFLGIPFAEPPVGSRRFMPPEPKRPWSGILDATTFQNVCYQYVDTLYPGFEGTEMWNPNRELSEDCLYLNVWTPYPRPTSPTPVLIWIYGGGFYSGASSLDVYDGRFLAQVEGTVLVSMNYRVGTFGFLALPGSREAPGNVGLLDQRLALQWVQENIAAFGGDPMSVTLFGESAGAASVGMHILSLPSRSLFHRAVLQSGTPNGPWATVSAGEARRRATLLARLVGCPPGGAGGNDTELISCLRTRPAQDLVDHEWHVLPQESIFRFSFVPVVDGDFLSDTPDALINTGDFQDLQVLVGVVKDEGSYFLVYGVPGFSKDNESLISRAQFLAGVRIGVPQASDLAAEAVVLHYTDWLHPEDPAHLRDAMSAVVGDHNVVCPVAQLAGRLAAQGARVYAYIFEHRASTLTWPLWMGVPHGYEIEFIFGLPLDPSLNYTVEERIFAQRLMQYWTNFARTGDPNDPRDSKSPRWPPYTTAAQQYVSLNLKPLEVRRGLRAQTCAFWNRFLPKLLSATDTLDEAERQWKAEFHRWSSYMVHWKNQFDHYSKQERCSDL

[4] = test system: Mus musculus; assay: Cognition enhancing effect against scopolamine-induced memory deficit in Kunming mouse assessed as increase in latency time at 5 mg/kg, po administered 1 hr before training followed by scopolamine challenge for 7 days measured after 24 hrs by step-down passive avoidance test; format: functional, organism-based; parameters: dose 5 mg/kg
Procedure, shortened: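 Kunming mice (18–22 g, six weeks old, either sex), 10 per group. Drug in vegetable oil given orally 1 h before training, with scopolamine (3 mg/kg i.p., in 0.9% saline) 30 min later. Behavioural testing one day after 7 days of treatment. Training: 0.5 mA, 2 s foot shock on stepping down from a block. Step-down latency measured 24 h later, 300 s cut-off. Mean ± SEM.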

[5] = target: Acetylcholinesterase (Electrophorus electricus, UniProt O42275); assay: Inhibition of electric eel AchE using acetylthiocholine iodide as substrate after 15 mins by Ellman's method
[6] = target: Amyloid-beta precursor protein (Homo sapiens) (UniProt P05067); assay: Inhibition of Cu2+-induced amyloid beta (1 to 42) (unknown origin) aggregation at 25 uM after 24 hrs by thioflavin T fluorescence method
Procedure, shortened: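 Aβ1-42 (25 µM final, HFIP-pretreated) with an equimolar amount of Cu2+ (25 µM) in HEPES pH 6.6 with 150 mM NaCl. Incubated with or without compound (10–35 µM final) 24 h at 37 °C. ThT in glycine-NaOH pH 8.5 added, fluorescence ex 446/em 490 nm. DMSO 12.5% final. Percent inhibition relative to no-inhibitor wells; triplicate, mean of 3 independent experiments.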

[7] = target: T2, Acetylcholinesterase (Homo sapiens, UniProt P22303); assay: Inhibition of human erythrocytes AchE using acetylthiocholine iodide as substrate after 15 mins by Ellman's method
[8] = target: Amyloid-beta precursor protein (Homo sapiens) (UniProt P05067); assay: Induction of amyloid beta (1 to 42) (unknown origin) disaggregation assessed as reduction of Cu2+-induced amyloid beta fibril formation at 25 uM after 24 hrs by thioflavin T fluorescence method; parameters: scale not given: the % may be the effect or the level left
Procedure, shortened: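 Aβ1-42 (25 µM final, HFIP-pretreated) and Cu2+ (25 µM) in HEPES pH 6.6 with 150 mM NaCl, incubated 24 h at 37 °C. Test compound (25 µM final) then added for a further 24 h at 37 °C, wells sealed. Read by ThT in glycine-NaOH pH 8.5 (ex 446/em 490 nm). DMSO 12.5% final; triplicate.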

[9] = test system: Mus musculus; assay: Cognition enhancing effect against scopolamine-induced memory deficit in po dosed Kunming mouse assessed as increase in latency time administered 1 hr before training followed by scopolamine challenge for 7 days measured after 24 hrs by step-down passive avoidance test; format: functional, organism-based
Procedure, shortened: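 Kunming mice, six weeks old, 18–22 g, either sex, n=10 per group. Oral dosing at 2, 6, 18 or 3, 9, 27 mg/kg in vegetable oil, 1 h before training; vehicle as negative control. Scopolamine (3 mg/kg i.p., in saline) given 30 min later. Behavioural testing after 7 days of treatment. Step-down training used a 0.5 mA, 2 s foot shock. Latency measured 24 h later, cut-off 300 s; mean ± SEM.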

[10] = target: Amyloid-beta precursor protein (Homo sapiens) (UniProt P05067); assay: Inhibition of self-induced amyloid beta (1 to 42) (unknown origin) aggregation at 25 uM after 24 hrs by thioflavin T fluorescence method
Procedure, shortened: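 HFIP-pretreated Aβ1-42 (25 µM final) incubated with compound (10–50 µM) in 50 mM phosphate pH 7.4 for 24 h at 37 °C, wells sealed. ThT in glycine-NaOH pH 8.5 added; fluorescence ex 446/em 490 nm. DMSO 12.5% final. Percent inhibition relative to peptide without inhibitor; triplicate, mean of 3 independent experiments.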

[11] = target: T3, Acetylcholinesterase (Rattus norvegicus) (UniProt P37136); assay: Inhibition of rat cortex homogenate AchE using acetylthiocholine iodide as substrate at 50 uM after 15 mins by Ellman's method; procedure, shortened: as §1
T3 sequence (whole entry): T1 sequence (P37136 whole entry)

[12] = target: T2, Acetylcholinesterase; assay: Inhibition of human erythrocytes AchE using acetylthiocholine iodide as substrate at 50 uM after 15 mins by Ellman's method
Procedure, shortened: (§2)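 Modified Ellman assay with purified eel or human erythrocyte AChE (0.05 U/mL final) in phosphate buffer pH 8.0. Compound and enzyme incubated 15 min at 37 °C with acetylthiocholine iodide, then DTNB added; absorbance read at 412 nm. IC50 is the concentration giving 50% inhibition. Assays in triplicate, 3 independent experiments; "no active" means under 5% inhibition at 50 µM.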

[13] = target: Acetylcholinesterase (Electrophorus electricus) (UniProt O42275); assay: Inhibition of electric eel AchE using acetylthiocholine iodide as substrate at 50 uM after 15 mins by Ellman's method; procedure, shortened: as §2
Chain of Acetylcholinesterase (Electrophorus electricus) (O42275 24-633 limits assumed): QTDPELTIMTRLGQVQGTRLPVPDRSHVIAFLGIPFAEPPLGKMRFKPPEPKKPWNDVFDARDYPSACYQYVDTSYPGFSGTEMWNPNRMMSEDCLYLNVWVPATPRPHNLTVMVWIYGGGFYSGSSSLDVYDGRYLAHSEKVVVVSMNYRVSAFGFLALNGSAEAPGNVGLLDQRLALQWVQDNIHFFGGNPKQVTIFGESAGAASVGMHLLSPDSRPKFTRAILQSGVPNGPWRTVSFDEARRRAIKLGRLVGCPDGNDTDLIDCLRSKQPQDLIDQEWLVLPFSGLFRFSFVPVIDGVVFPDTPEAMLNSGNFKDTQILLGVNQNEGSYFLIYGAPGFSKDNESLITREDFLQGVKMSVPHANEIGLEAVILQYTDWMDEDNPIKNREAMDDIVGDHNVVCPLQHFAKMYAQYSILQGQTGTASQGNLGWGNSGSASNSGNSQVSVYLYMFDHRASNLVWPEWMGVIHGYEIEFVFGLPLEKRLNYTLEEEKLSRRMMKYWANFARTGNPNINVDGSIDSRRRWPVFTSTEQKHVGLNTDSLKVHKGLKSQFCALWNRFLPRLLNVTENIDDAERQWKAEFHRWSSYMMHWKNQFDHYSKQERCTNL

T2 sequence (P22303 whole entry): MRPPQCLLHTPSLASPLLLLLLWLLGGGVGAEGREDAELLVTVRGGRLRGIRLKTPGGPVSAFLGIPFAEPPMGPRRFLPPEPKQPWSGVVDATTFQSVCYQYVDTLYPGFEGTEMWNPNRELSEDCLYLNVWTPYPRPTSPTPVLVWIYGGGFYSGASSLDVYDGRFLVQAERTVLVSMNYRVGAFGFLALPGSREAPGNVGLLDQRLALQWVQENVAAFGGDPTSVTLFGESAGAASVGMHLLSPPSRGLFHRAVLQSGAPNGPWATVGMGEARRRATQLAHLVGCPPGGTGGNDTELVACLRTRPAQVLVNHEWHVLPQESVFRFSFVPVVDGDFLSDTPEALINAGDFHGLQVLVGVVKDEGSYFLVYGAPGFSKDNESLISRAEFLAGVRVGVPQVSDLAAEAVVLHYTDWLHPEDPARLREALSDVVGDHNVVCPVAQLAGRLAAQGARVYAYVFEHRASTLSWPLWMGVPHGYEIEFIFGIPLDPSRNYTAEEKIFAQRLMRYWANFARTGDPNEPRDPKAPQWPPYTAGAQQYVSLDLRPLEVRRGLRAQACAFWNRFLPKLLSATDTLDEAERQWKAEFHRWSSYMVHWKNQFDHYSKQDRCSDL
Chain of Amyloid-beta precursor protein (Homo sapiens) (P05067 whole entry): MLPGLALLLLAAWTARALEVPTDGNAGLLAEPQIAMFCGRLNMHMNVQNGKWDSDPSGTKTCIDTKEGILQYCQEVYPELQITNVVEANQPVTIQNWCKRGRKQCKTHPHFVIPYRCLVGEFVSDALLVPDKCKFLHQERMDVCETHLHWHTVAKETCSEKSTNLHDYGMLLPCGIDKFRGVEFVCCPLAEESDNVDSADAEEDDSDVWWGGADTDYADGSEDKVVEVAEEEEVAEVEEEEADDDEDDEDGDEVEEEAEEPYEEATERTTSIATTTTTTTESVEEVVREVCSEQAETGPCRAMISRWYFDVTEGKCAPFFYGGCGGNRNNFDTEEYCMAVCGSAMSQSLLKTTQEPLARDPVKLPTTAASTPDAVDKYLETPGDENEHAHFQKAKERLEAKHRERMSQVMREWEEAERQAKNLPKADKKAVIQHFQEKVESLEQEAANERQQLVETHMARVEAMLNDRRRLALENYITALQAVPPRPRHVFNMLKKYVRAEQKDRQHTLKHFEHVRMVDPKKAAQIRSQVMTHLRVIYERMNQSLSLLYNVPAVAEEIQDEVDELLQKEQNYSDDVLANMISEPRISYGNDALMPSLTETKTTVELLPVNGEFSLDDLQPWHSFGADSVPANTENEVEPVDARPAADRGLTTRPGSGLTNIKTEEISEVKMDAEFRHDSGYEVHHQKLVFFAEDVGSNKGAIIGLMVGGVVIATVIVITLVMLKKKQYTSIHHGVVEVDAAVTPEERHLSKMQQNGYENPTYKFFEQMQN
Chain of Butyrylcholinesterase (Rattus norvegicus) (Q9JKC1 as listed by the source): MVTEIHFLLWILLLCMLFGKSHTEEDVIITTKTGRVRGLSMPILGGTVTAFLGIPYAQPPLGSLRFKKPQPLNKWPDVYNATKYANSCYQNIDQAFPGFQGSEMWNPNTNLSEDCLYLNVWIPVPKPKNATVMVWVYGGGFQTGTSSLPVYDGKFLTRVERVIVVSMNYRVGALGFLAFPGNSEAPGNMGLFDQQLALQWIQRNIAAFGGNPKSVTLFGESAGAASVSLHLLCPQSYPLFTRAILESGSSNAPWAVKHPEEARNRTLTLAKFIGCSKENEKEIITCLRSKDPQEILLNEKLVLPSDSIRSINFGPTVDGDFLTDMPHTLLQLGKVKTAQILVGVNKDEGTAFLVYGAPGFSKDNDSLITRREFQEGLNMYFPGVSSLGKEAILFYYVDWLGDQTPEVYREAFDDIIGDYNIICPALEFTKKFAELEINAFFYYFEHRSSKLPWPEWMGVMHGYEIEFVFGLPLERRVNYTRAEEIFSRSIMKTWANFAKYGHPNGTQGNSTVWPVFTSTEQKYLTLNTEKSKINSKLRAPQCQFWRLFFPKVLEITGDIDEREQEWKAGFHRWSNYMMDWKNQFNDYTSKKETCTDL
Chain of Acetylcholinesterase (Electrophorus electricus, UniProt O42275) (O42275 whole entry): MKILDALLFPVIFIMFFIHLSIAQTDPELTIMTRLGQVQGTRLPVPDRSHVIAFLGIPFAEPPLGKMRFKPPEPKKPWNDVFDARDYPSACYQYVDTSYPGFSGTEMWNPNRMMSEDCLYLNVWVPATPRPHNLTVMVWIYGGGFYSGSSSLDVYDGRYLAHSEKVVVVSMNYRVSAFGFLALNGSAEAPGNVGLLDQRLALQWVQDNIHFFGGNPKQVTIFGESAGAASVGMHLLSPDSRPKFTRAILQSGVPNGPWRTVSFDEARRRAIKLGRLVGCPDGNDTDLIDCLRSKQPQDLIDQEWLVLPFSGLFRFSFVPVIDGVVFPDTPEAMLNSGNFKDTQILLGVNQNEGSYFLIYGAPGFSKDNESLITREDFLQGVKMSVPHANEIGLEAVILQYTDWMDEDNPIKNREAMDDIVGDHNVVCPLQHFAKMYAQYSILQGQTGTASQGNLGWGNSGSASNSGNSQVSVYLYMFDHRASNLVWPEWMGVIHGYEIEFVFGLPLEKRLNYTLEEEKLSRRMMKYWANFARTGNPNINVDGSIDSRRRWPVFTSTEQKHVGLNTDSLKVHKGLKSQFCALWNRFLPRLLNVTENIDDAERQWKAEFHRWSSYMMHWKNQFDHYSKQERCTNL

For `CCN(CCCCOc1ccc(-c2coc3cc(O)cc(O)c3c2=O)cc1)Cc1ccccc1`, the Activity [1] was 0.6, the inhibition [2] was < 5% and the pIC50 [3] was 4.89.

Work on `CCN(CCCOc1ccc(-c2coc3cc(O)cc(O)c3c2=O)cc1)Cc1ccccc1OC` yielded an Activity [1] of 0.64, an inhibition [2] of 17.6% and a pIC50 [3] of 4.80.

In the case of `CN(CCCOc1ccc(-c2coc3cc(O)cc(O)c3c2=O)cc1)Cc1ccccc1`, the Activity [1] was 0.46, the inhibition [2] was < 5% and the pIC50 [3] was 4.31.

For `COc1ccccc1CN(C)CCCCCCOc1ccc(-c2coc3cc(O)cc(O)c3c2=O)cc1`, the Activity [1] was 0.4, the inhibition [2] was < 5% and the pIC50 [3] was 5.25.

In the case of `COc1cc2c(cc1OC)C(=O)C(CC1CCN(Cc3ccccc3)CC1)C2` (configuration not stated), the Activity [4] was “Active”.

For `COc1ccccc1CN(C)CCCOc1cc(O)c2c(=O)c(-c3ccc(O)cc3)coc2c1`, the Activity [1] was 1.05, the inhibition [2] was < 5% and the pIC50 [3] was 4.87.

In the case of `CCN(CCCCCCOc1ccc(-c2coc3cc(OCCCCCCN(CC)Cc4ccccc4OC)cc(O)c3c2=O)cc1)Cc1ccccc1OC`, the pIC50 [5] was 5.42, the Activity [1] was 0.13 and the inhibition [2] was 11.6%. For the same compound, the pIC50 [3] was 6.29.

Work on `CCN(CCCCOc1cc(O)c2c(=O)c(-c3ccc(O)cc3)coc2c1)Cc1ccccc1` yielded an Activity [1] of 2.4, an inhibition [2] of 10.4% and a pIC50 [3] of 5.62.

With `CCN(CCCOc1cc(O)c2c(=O)c(-c3ccc(O)cc3)coc2c1)Cc1ccccc1OC` the Activity [1] was 1.02, the inhibition [2] was < 5% and the pIC50 [3] was 6.33.

With `CCN(CCCCCCOc1ccc(-c2coc3cc(O)cc(O)c3c2=O)cc1)Cc1ccccc1` the Activity [1] was 0.29, the inhibition [2] was < 5% and the pIC50 [3] was 4.42.

For `CCN(CCCCCCOc1cc(O)c2c(=O)c(-c3ccc(O)cc3)coc2c1)Cc1ccccc1OC`, the Activity [1] was 0.56, the inhibition [2] was < 5% and the pIC50 [3] was 6.28.

With `COc1ccccc1CN(C)CCCCOc1ccc(-c2coc3cc(O)cc(O)c3c2=O)cc1` the Activity [1] was 1.1, the inhibition [2] was 9.7% and the pIC50 [3] was 5.27.

In the case of `COc1ccccc1CN(C)CCCCCCOc1cc(O)c2c(=O)c(-c3ccc(O)cc3)coc2c1`, the Activity [1] was 2.7, the inhibition [2] was < 5% and the pIC50 [3] was 5.50.

In the case of `CN(CCCCCCOc1ccc(-c2coc3cc(O)cc(O)c3c2=O)cc1)Cc1ccccc1`, the Activity [1] was 0.3, the inhibition [2] was 7.7% and the pIC50 [3] was 5.45.

In the case of `CN(CCCOc1cc(O)c2c(=O)c(-c3ccc(O)cc3)coc2c1)Cc1ccccc1`, the Activity [1] was 0.89, the inhibition [2] was 7.4% and the pIC50 [3] was 4.44.

Work on `CCN(CCCOc1ccc(-c2coc3cc(OCCCN(CC)Cc4ccccc4OC)cc(O)c3c2=O)cc1)Cc1ccccc1OC` yielded a pIC50 [5] of 6.80, an Activity [1] of 0.49 and an inhibition [2] of 12.5%. The pIC50 [3] was 6.68.

For `CCN(CCCCOc1ccc(-c2coc3cc(OCCCCN(CC)Cc4ccccc4)cc(O)c3c2=O)cc1)Cc1ccccc1`, the Activity [1] was 0.26, the inhibition [2] was 10.3% and the pIC50 [3] was 6.05.

Compound `CN(CCCCOc1ccc(-c2coc3cc(O)cc(O)c3c2=O)cc1)Cc1ccccc1` has an Activity [1] of 0.32, an inhibition [2] of 10.8% and a pIC50 [3] of 5.42.

Work on `COc1cc(/C=C/C(=O)CC(=O)/C=C/c2ccc(O)c(OC)c2)ccc1O` yielded an inhibition [6] of 64%.

Compound `CCN(CCCCCCOc1cc(O)c2c(=O)c(-c3ccc(O)cc3)coc2c1)Cc1ccccc1` has a pIC50 [5] of 5.30, an Activity [1] of 1.2 and a pIC50 [7] of 5.24. For the same compound, the Activity [8] was 36.1%, the Activity [9] was “Dose-dependent effect” and the inhibition [10] was 34.3%. The inhibition [2] was < 5%, the inhibition [6] was 72.1% and the pIC50 [3] was 6.46.

For `COc1ccccc1CN(C)CCCCOc1cc(O)c2c(=O)c(-c3ccc(O)cc3)coc2c1`, the Activity [1] was 1.56, the inhibition [2] was < 5% and the pIC50 [3] was 5.26.

In the case of `CN(CCCCCCOc1cc(O)c2c(=O)c(-c3ccc(O)cc3)coc2c1)Cc1ccccc1`, the Activity [1] was 0.65, the inhibition [2] was < 5% and the pIC50 [3] was 5.37.

`CCN(CCCCOc1cc(O)c2c(=O)c(-c3ccc(O)cc3)coc2c1)Cc1ccccc1OC` gave an Activity [1] of 1.06, an inhibition [2] of 7.7% and a pIC50 [3] of 6.08.

In the case of `CCN(CCCOc1cc(O)c2c(=O)c(-c3ccc(O)cc3)coc2c1)Cc1ccccc1`, the Activity [1] was 1.12, the inhibition [2] was 9.9% and the pIC50 [3] was 5.85.

With `CN(CCCCOc1cc(O)c2c(=O)c(-c3ccc(O)cc3)coc2c1)Cc1ccccc1` the Activity [1] was 1, the inhibition [2] was 8.9% and the pIC50 [3] was 4.26.

In the case of `CCN(CCCCCCOc1ccc(-c2coc3cc(O)cc(O)c3c2=O)cc1)Cc1ccccc1OC`, the Activity [1] was 0.38, the inhibition [2] was < 5% and the pIC50 [3] was 5.77.

In the case of `O=c1c(-c2ccc(O)cc2)coc2cc(O)cc(O)c12`, the inhibition [11] was < 5%, the Activity [1] was 5 and the inhibition [12] was < 5%. For the same compound, the inhibition [2] was < 5% and the inhibition [13] was < 5%.

Work on `CCN(CCCOc1ccc(-c2coc3cc(O)cc(O)c3c2=O)cc1)Cc1ccccc1` yielded an Activity [1] of 0.58, an inhibition [2] of 11.6% and a pIC50 [3] of 4.37.

In the case of `CCN(CCCCOc1ccc(-c2coc3cc(O)cc(O)c3c2=O)cc1)Cc1ccccc1OC`, the pIC50 [5] was 4.80, the Activity [1] was 1.1 and the pIC50 [7] was 5.41. For the same compound, the Activity [8] was 39.2%, the Activity [9] was “Dose-dependent effect” and the inhibition [10] was 24.6%. For the same compound, the inhibition [2] was 6.7%, the inhibition [6] was 71.9% and the pIC50 [3] was 5.84.

For `COc1ccccc1CN(C)CCCOc1ccc(-c2coc3cc(O)cc(O)c3c2=O)cc1`, the Activity [1] was 0.62, the inhibition [2] was < 5% and the pIC50 [3] was 4.43.

— ChEMBL document CHEMBL3124932, “Design, synthesis and evaluation of genistein-O-alkylbenzylamines as potential multifunctional agents for the treatment of Alzheimer's disease” (Eur J Med Chem, 2014)
